Screening data (PubChem BioAssay)
Rows were chosen to be rich in hits. Some 1.8% of all compounds tested hit in one or more screens of this group.
APJ agonist: APJ receptor agonism | CHO-K1 APJ PathHunter beta-arrestin, luminescence; 0% DMSO wells, 100% apelin | activation, % at 20 µM | hit rate 0.11% among 330,000 | AID 2520;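 active = activation more than six SD over the plate average, tested at 20 µM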;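 also: 0% = DMSO alone and 100% = apelin-13 at 10 nM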
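Material: engineered CHO-K1 APJ arrestin reporter cells; amount: 1000 CHO-K1 reporter cells seeded per well; incubation: compound stimulation 90 min at 25 °C, detection 60 min; signal: luminescent beta-gal fragment complementation, chemiluminescent substrate; read-out basis: APJ agonist activity; controls: DMSO-only wells as negative, 10 nM Apelin-13 as positive control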
EBI2 antag: antagonists of human EBI2 receptor | AID 651636 | hit rate 0.81% among 360,000 | EBI2 beta-arrestin recruitment, luminescence, 7a,25-OHC stimulated | inhibition, % at 5 µM | P32249; in the data active = inhibition above about 38%;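 also: enzyme fragment complementation signal reports receptor beta-arrestin coupling in cells; 0% = agonist plus DMSO wells and 100% = wells without agonist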
Beta2AR agonist: human beta-2 adrenergic receptor agonism by FAP; hit rate 0.43% among 340,000; response, % (test concentration not listed); Am2.2-beta2AR cells, FAP receptor internalization, flow cytometry; AID 504454;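 active = response above a set limit, near 3 SD of response in nonfluorescent compounds, cut at about 42% in these data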
Target sequence (P07550 whole entry, looked up): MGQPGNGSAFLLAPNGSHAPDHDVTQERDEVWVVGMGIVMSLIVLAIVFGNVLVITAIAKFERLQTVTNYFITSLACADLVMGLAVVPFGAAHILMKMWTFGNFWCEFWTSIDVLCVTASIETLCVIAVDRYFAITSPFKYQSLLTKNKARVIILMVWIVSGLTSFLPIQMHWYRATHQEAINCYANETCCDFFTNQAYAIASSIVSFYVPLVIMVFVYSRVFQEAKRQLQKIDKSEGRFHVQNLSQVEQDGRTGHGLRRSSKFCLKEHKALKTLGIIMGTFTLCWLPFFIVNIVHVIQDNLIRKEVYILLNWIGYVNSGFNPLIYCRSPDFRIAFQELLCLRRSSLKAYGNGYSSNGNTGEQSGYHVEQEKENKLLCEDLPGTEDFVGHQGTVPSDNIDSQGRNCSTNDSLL
CCR6 antag: CCR6 (human) receptor antagonism | P51684 | CHO-K1 CCR6 PathHunter beta-arrestin, luminescence, CCL20-stimulated | inhibition, % at 20 µM | hit rate 0.49% among 340,000 | AID 493098;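 active = compounds whose inhibition of the agonist-driven luminescence signal at 20 µM reaches about 50%, limit read from the data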;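 also: cells stimulated with CCL20 at 14 nM final; plate controls were DMSO with CCL20 for no effect and DMSO without agonist for full effect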
CXCR6 block: blocks human CXCR6 beta-arrestin recruitment; O00574; AID 602244; inhibition, % at 20 µM; CHO-K1 PathHunter CXCR6 beta-arrestin, luminescence; hit rate 0.36% among 360,000; in the data active = inhibition above about 34%, passing the limit was not always enough;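 also: antagonist mode with CXCL16 agonist at 10 nM final; 0% = 10 nM CXCL16 with DMSO and 100% = unstimulated wells without agonist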
APJ antagonist: blocks the human apelin receptor APJ. P35414. CHO-K1 APJ beta-arrestin complementation, luminescence. inhibition, % at 20 µM. hit rate 0.32% among 330,000;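 active = inhibition above about 40% at 20 µM, limit read from the data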;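 also: cells challenged with 10 nM apelin-13 agonist together with compound; plate controls were apelin-13 plus DMSO wells for no effect and DMSO wells lacking apelin-13 for full effect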
EBI2 antag conf: confirmation of human EBI2 receptor antagonists | shares compounds with EBI2 antag | EBI2 beta-arrestin luminescence, 7a,25-OHC antagonism | inhibition, % at 5 µM | hit rate 29% among 2,400;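 active = inhibition of at least 50%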
EBI2 agonist: activates EBI2, counter-screen for EBI2 antagonists; shares compounds with EBI2 antag; EBI2-expressing cells, agonist mode, luminescence, 60 min; 0% vehicle, 100% 7α,25-dihydroxycholesterol control; activation, % at 5 µM; 2,400 tested, under 10 active; AID 652000;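 active = activation of at least 50%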
bGal counter: inhibits E. coli beta-galactosidase, counter-screen for EBI2 antagonists; purified beta-galactosidase, luminescent Galacton Star, 15 min; inhibition, % at 5 µM; shares compounds with EBI2 antag; hit rate 1% among 2,400;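 active = replicate-average signal at least 3 plate SD below neutral wells, shown as high inhibition, flagging enzyme-inhibiting false positives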;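 also: 0% = DMSO wells with enzyme and 100% = wells lacking enzyme; higher means stronger loss of beta-gal luminescence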
Numbers without * were called inactive; . = not tested or not shown.

SMILES	APJ agonist	EBI2 antag	Beta2AR agonist	CCR6 antag	CXCR6 block	APJ antagonist	EBI2 antag conf	EBI2 agonist	bGal counter
CC12C=CC(=O)C=C1CCC1C2C(O)CC2(C)C1CCC2(C)O (stereo not given)	.	-8.2	-8.6	4.5	-6.9	.	.	.	.
C[C@]1(O)CCC2C3CC[C@H]4C[C@@H](OC(=O)CNC(=O)CN)CC[C@]4(C)C3CC[C@@]21C (stereo not given in full)	-3.2	3.0	-0.3	38.7	0.4	-4.5	.	.	.
CCOC(=O)[C@]12Cc3cc(OC)ccc3[C@H]1N(C)C(=O)c1cc(OC)ccc12	.	9.0	.	.	-4.2	.	.	.	.
CC(=O)NC1=C(N2CC2C)C(=O)C(NC(C)=O)=C(N2CC2C)C1=O (stereo not given)	.	-28.1	8.8	-0.2	-18.5	.	.	.	.
COC(=O)C1=C(c2c(C)noc2C)C[C@@H]2CC[C@H]1N2C(=O)N1CCCC1	-2.9	-7.9	10.2	0.7	4.4	-2.0	.	.	.
COc1cccc(OCC(=O)N2CCN(C)CC2)c1	-1.7	-3.5	4.5	-2.0	3.7	-9.3	.	.	.
O=C(COc1ccccc1)N1CCN(C2CC3CCC2C3)CC1 (stereo not given)	-4.0	36.7	8.2	12.2	-5.3	-6.2	.	.	.
Cc1ncoc1C(=O)NCC1=C(c2ccc(S(C)(=O)=O)cc2)C[C@@H]2CC[C@H]1N2CCOc1ccccc1	.	-2.0	.	.	3.3	.	.	.	.
CC1CN2C(=O)C1(c1ccccc1)C(=O)NC2=S (stereo not given)	.	-9.7	.	.	-3.3	.	.	.	.
O=C(COc1ccc(Cl)cc1)N1CCN(Cc2ccc([N+](=O)[O-])cc2)CC1	-6.0	94.3*	4.6	9.5	-15.4	-1.7	78.5*	-0.3	5.3
COC(=O)C1=C(c2ccc(F)cc2OCc2ccccc2)C[C@@H]2CC[C@H]1N2C(=O)N1CCC(O)(c2ccc(Cl)cc2)CC1	-1.8	52.4*	2.5	7.0	8.2	1.0	16.1	2.7	-14.8
CN(C)C(=O)Oc1ccc(OC(=O)c2ccccc2)cc1	0.1	-8.2	6.7	2.9	-4.8	8.4	.	.	.
CCOC(=O)[C@]12Cc3cc(C)ccc3[C@H]1N(CCC(=O)OC)C(=O)c1ccccc12	.	-4.3	.	.	6.9	.	.	.	.
CN(C(=O)Oc1ccc(C(=O)c2ccc(Cl)cc2)cc1)c1ccccc1	1.5	79.0*	-4.2	-7.8	-1.5	4.2	56.1*	-0.8	-11.1
COc1ccc(OCC(=O)N2CCN(CC3CC4C=CC3C4)CC2)cc1 (stereo not given)	-2.0	83.3*	1.0	-10.0	-1.9	16.0	56.1*	0.8	2.4
O=C(COc1ccc2ccccc2c1)N1CCN(Cc2c[nH]c3ccccc23)CC1	-4.2	83.2*	9.5	5.6	-24.6	-12.5	52.6*	0.6	8.2
O=C(c1cc2cc(F)ccc2[nH]1)N1CCC2(CC1)OCCO2	3.6	41.1	-1.9	4.1	-3.7	-52.8	.	.	.
COC(=O)C1=C(c2ccc(F)cc2F)C[C@@H]2CC[C@H]1N2C(=O)NCC1CC1	-3.9	1.6	-5.3	6.0	-2.6	-4.6	.	.	.
Fc1ccc(N2Cc3ccccc3-n3nncc3C2)cc1	.	-6.4	.	.	13.0	.	.	.	.
Cc1cccc(C)c1-n1nnnc1C(c1cccc2ccccc12)N1CCC(n2c(=O)[nH]c3ccccc32)CC1 (stereo not given)	.	42.3*	.	.	2.7	.	34.6	-0.6	-18.4
CCOC(=O)[C@]12Cc3ccc(C)cc3[C@H]1N(C1CCCCC1)C(=O)c1ccccc12	.	64.4*	.	.	19.2	.	10.8	0.6	-7.6
O=C(NCC1=C(c2cccc3ccccc23)C[C@@H]2CC[C@H]1N2Cc1ccco1)c1ccc([N+](=O)[O-])cc1	.	19.0	.	.	8.4	.	.	.	.
CCOC(=O)[C@]12Cc3c(cc(OC)c(OC)c3OC)[C@H]1N(C1CCCCC1)C(=O)c1ccccc12	.	71.4*	.	.	11.1	.	-0.8	6.0	-10.6
O=C(c1cc2cc(Cl)ccc2[nH]1)N1CCC2(CC1)OCCO2	5.2	87.9*	6.8	10.0	-6.6	6.4	66.1*	2.5	-1.3
